According to ChEMBL document CHEMBL2086343, “Design, synthesis and antibacterial activity of minor groove binders: the role of non-cationic tail groups” (Eur J Med Chem, 2012):
Converted amounts (≈) assume the structure as drawn. The source made the active and inactive calls. No cut-off for these calls is given here.

Columns and labels:
[1] = system: Staphylococcus aureus; assay: Antibacterial activity against Staphylococcus aureus; type: functional
[2] = target: hERG (KCNH2) (Homo sapiens, UniProt Q12809); assay: Displacement of [3H]astemizole from human hERG transfected in HEK293 cells at 10 uM after 1 hr by scintillation counter; type: cell-based; conditions: HEK293 cells transfected with human hERG, probe [3H]astemizole
Outline: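 Membranes came from hERG-transfected HEK293 cells (grown at 37 °C, 5% CO₂), homogenised and spun at 200,000 g. About 200,000 cells per tube were incubated 1 h at 30 °C with 0.5 nM [³H]astemizole and compound at 10 µM in HEPES pH 7.4 buffer. Non-specific binding was set with 10 µM unlabelled astemizole. Samples were filtered (GF/B) and counted by scintillation. Triplicates, n = 3.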

[3] = system: Nucleic Acid; assay: Binding affinity to HexB DNA at <10 uM after 30 mins by DNase 1 footprinting assay; type: nucleic-acid assay
[4] = system: Nucleic Acid; assay: Binding affinity to HexRev DNA at <10 uM after 30 mins by DNase 1 footprinting assay; type: nucleic-acid assay
Outline: (§1)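 DNase I footprinting used 3'-end radiolabelled DNA (<10 nM) in 10 mM Tris-HCl pH 7.5 with 0.1 mM EDTA. It was incubated with ligand for at least 30 min at room temperature, then digested 1 min with about 0.01 units/mL DNase I (with NaCl, MgCl₂, MnCl₂). Fragments were resolved on 8% denaturing polyacrylamide/8 M urea gels and read by phosphorimaging.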

[5] = system: Nucleic Acid; assay: Binding affinity to 5'GCGATATATGCG3' DNA sequence assessed as change in melting temperature by thermal denaturation assay; type: nucleic-acid assay
Outline: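 Oligonucleotide and its complement at 6×10^-6 M, mixed with MGB at the chosen ratio, in 10 mM PBS pH 7.4 with 50 mM NaCl. Heated 10→80 °C and cooled 80→10 °C at 0.5 °C/min. Absorbance was read at 260 nm, and Tm was taken from the derivative maxima.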

[6] = system: Nucleic Acid; assay: Binding affinity to HexA DNA at <10 uM after 30 mins by DNase 1 footprinting assay; type: nucleic-acid assay; outline: as §1

hERG (KCNH2), sequence (Q12809 whole entry): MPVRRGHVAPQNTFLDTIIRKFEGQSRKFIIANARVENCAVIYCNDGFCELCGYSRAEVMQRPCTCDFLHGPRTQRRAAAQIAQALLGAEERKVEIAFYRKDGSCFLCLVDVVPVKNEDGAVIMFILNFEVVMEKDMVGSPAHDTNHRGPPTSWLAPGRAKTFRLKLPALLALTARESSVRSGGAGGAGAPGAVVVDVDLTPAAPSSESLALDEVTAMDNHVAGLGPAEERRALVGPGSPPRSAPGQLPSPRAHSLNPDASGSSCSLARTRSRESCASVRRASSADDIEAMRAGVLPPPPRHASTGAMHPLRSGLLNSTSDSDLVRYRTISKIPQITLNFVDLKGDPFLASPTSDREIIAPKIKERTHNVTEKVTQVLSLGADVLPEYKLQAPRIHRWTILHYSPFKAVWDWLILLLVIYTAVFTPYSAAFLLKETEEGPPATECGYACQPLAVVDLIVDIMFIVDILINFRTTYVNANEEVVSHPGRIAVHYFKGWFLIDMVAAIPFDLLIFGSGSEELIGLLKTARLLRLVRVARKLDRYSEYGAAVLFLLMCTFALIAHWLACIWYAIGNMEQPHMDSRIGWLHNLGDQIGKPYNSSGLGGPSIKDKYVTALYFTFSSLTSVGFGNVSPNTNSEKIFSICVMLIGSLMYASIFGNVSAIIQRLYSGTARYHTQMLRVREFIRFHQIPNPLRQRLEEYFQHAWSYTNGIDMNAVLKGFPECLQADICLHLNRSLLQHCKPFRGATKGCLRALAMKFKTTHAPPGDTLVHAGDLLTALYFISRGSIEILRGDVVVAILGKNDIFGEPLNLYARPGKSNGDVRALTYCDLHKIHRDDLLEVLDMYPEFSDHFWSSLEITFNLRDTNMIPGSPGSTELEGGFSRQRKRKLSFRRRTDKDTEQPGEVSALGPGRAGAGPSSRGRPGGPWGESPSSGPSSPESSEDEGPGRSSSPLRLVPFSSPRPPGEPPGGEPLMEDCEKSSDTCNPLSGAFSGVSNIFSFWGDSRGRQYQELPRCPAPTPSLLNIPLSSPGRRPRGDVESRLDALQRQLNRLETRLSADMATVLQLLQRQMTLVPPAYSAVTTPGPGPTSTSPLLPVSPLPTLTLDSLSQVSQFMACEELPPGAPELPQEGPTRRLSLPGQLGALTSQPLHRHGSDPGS

| SMILES | MIC [1] | inhibition at 1 h, 10 µM [2] [%] | also measured |
| --- | --- | --- | --- |
| CN/C(=C\[N+](=O)[O-])NCCNC(=O)c1cc(NC(=O)c2cc(NC(=O)c3ccc(/C=C/c4ccc(OC)cc4)nc3)cn2C)cn1C | 31 µM (≈ 19.9 µg/mL) | – | – |
| COc1cccc(/C=C/c2ccc(C(=O)Nc3cc(C(=O)Nc4cc(C(=O)NCCNC(=O)OC(C)(C)C)n(C)c4)n(C)c3)cc2)c1 | inactive | 36 | – |
| Cn1cc(NC(=O)c2cc(NC(=O)c3ccc(/C=C/c4cnc5ccccc5c4)cc3)cn2C)cc1C(=O)NCCN | inactive | 55 | – |
| COc1cccc(/C=C/c2ccc(C(=O)Nc3cc(C(=O)Nc4cc(C(=O)NCCOC(C)=O)n(C)c4)n(C)c3)cc2)c1 | inactive | – | – |
| COc1cccc(/C=C/c2ccc(C(=O)Nc3cc(C(=O)Nc4cc(C(=O)NCCO)n(C)c4)n(C)c3)cc2)c1 | inactive | 32 | – |
| COc1ccc(/C=C/c2ccc(C(=O)Nc3cc(C(=O)Nc4cc(C(=O)NCCN5CCOCC5)n(C)c4)n(C)c3)cn2)cc1 | 6.25 µM (≈ 3.82 µg/mL) | 58 | – |
| COc1ccc(/C=C/c2ccc(C(=O)Nc3cc(C(=O)Nc4cc(C(=O)NCCO)n(C)c4)n(C)c3)cn2)cc1 | inactive | – | – |
| COc1ccc(/C=C/c2ccc(C(=O)Nc3cc(C(=O)Nc4cc(C(=O)NCCNC(=N)N)n(C)c4)n(C)c3)cn2)cc1 | inactive | – | – |
| CN(C)CCCNC(=O)c1cc(NC(=O)c2cc(NC(=O)c3ccc(/C=C/c4cnc5ccccc5c4)cc3)cn2C)cn1C | 25 µM (≈ 15.1 µg/mL) | 60 | – |
| CN/C(=N\C#N)NCCNC(=O)c1cc(NC(=O)c2cc(NC(=O)c3ccc(/C=C/c4cnc5ccccc5c4)cc3)cn2C)cn1C | inactive | 54 | – |
| CN/C(=C\[N+](=O)[O-])NCCNC(=O)c1cc(NC(=O)c2cc(NC(=O)c3ccc(/C=C/c4cnc5ccccc5c4)cc3)cn2C)cn1C | 2.5 µM (≈ 1.65 µg/mL) | 51 | Activity [3]: Active; Activity [4]: Active; ΔTm [5]: 16 °C; Activity [6]: Active |
| CN/C(=C\[N+](=O)[O-])NCCNC(=O)c1cc(NC(=O)c2cc(NC(=O)c3ccc(/C=C/c4cccc(OC)c4)cc3)cn2C)cn1C | inactive | – | – |
| COc1cccc(/C=C/c2ccc(C(=O)Nc3cc(C(=O)Nc4cc(C(=O)NCCN5CCOCC5)n(C)c4)n(C)c3)cc2)c1 | 2 µM (≈ 1.22 µg/mL) | 65 | – |
| CN/C(=N\C#N)NCCNC(=O)c1cc(NC(=O)c2cc(NC(=O)c3ccc(/C=C/c4cccc(OC)c4)cc3)cn2C)cn1C | inactive | 58 | – |
| COc1cccc(/C=C/c2ccc(C(=O)Nc3cc(C(=O)Nc4cc(C(=O)NCCNC(=N)N)n(C)c4)n(C)c3)cc2)c1 | 25 µM (≈ 14.6 µg/mL) | 69 | – |
| Cn1cc(NC(=O)c2cc(NC(=O)c3ccc(/C=C/c4cnc5ccccc5c4)cc3)cn2C)cc1C(=O)NCCNC(=N)N | 7.8 µM (≈ 4.71 µg/mL) | – | Activity [3]: Active; Activity [4]: Active; ΔTm [5]: 29 °C; Activity [6]: Active |
| Cn1cc(NC(=O)c2cc(NC(=O)c3ccc(/C=C/c4cnc5ccccc5c4)cc3)cn2C)cc1C(=O)NCCNC(=O)C(F)(F)F | 12.5 µM (≈ 8.22 µg/mL) | 24 | – |
| Cn1cc(NC(=O)c2cc(NC(=O)c3ccc(/C=C/c4cnc5ccccc5c4)cc3)cn2C)cc1C(=O)NCCN1CCOCC1 [MGB-BP-3] | 0.12 µM (≈ 0.0758 µg/mL) | 65 | – |
| COc1ccc(/C=C/c2ccc(C(=O)Nc3cc(C(=O)Nc4cc(C(=O)NCCOC(C)=O)n(C)c4)n(C)c3)cn2)cc1 | inactive | – | – |
